Data published in ChEMBL document CHEMBL6083194, “Discovery and evaluation of 3-(2-isocyanobenzyl)-1H-indole derivatives as potential quorum sensing inhibitors for the control of Pseudomonas aeruginosa infections in vitro” (RSC Med Chem, 2024).
≈ marks a conversion by molar mass, not a printed value. Calls of active or inactive are those of the source. The calls are words filed in the database; no cut-off is given here.

What was measured:
Pseudomonas aeruginosa [1] = experiment: Antibacterial activity against Pseudomonas aeruginosa PAO1 by serial dilution method; format: functional
Summary of the method: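 PAO1 in LB, 37 °C. MIC by CLSI 2-fold serial dilution in Mueller–Hinton broth, inoculum 1–5 × 10^5 CFU mL−1, DMSO stocks. Growth curves: overnight culture diluted to OD600 = 0.05, subcultured to mid-log, rediluted to OD600 = 0.05, 3 mL with compound; OD620 read at 1, 3, 5, 7, 9, 11 and 24 h at 37 °C; DMSO negative control.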

Pseudomonas aeruginosa [2] = experiment: Inhibition of pyocyanin production in Pseudomonas aeruginosa PAO1 at 1/2 time MIC incubated for 18 hrs; format: functional
Summary of the method: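 Overnight PAO1 in LB diluted to OD600 = 0.05, subcultured 5–7 h to mid-log, rediluted to OD600 = 0.05. 5 mL with compound grown 18 h at 37 °C, 200 rpm. Supernatant extracted with 3 mL chloroform, back-extracted into 0.2 M HCl, absorbance at 520 nm.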

Pseudomonas aeruginosa [3] = experiment: Inhibition of rhamnolipid production in Pseudomonas aeruginosa PAO1 at 1/2 to 1/4 times MIC by orcinol method; format: functional, organism-based
Summary of the method: (§1)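 Overnight PAO1 diluted 1:100 into LB with compound, 37 °C, 180 rpm; DMSO control. Supernatant (100 μL) mixed with 900 μL 0.19% orcinol in 53% H2SO4, heated 30 min at 80 °C, cooled, read at 421 nm.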

Pseudomonas aeruginosa [4] = experiment: Inhibition of biofilm formation in Pseudomonas aeruginosa PAO1 incubated for 24 hrs crystal violet staining based SEM assay; format: functional, organism-based
[5] = Inhibition of quorum sensing system in Chromobacterium violaceum CV026
Summary of the method: (§2)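 Plate screen. CV026 grown overnight in LB with 50 μg ml−1 kanamycin; 15 μl seeded into 15 ml LB agar (1.0% agarose) containing 20 μM C4-HSL. PAO1 plates run in parallel. Test colonies inoculated by toothpick, incubated overnight at 37 °C. Ring of colourless viable cells around the colony scored as inhibition.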

[6] = Inhibition of quorum sensing system in Pseudomonas aeruginosa PAO1; summary of the method: as §2
Pseudomonas aeruginosa [7] = experiment: Inhibition of rhamnolipid production in Pseudomonas aeruginosa PAO1 at 1/4 times MIC by orcinol method; format: functional; summary of the method: as §1
Pseudomonas aeruginosa [8] = experiment: Inhibition of biofilm formation in Pseudomonas aeruginosa PAO1 at 1/2 times MIC incubated for 24 hrs crystal violet staining based SEM assay; format: functional
Pseudomonas aeruginosa [9] = experiment: Inhibition of rhamnolipid production in Pseudomonas aeruginosa PAO1 at 1/2 times MIC by orcinol method; format: functional; summary of the method: as §1
Pseudomonas aeruginosa [10] = experiment: Anti-virulence effect in Pseudomonas aeruginosa PAO1 assessed as inhibition of pyocyanin production at 25 ug/ml; format: functional; design: scale not given: the % may be the effect or the level left; settings: dose 25 µg/ml
Summary of the method: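 Overnight PAO1 culture in LB at 37 °C, diluted to OD600 0.05 and subcultured 5–7 h to mid-log phase, then re-diluted to OD600 0.05. Grown 18 h at 37 °C and 200 rpm with compound (6.25, 12.5, 25 μg mL−1) or DMSO. Supernatant extracted into chloroform, back-extracted into 0.2 M HCl, read at 520 nm.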

Pseudomonas aeruginosa [11] = experiment: Inhibition of biofilm formation in Pseudomonas aeruginosa PAO1 at 25 ug/ml incubated for 24 hrs crystal violet staining based assay; format: functional
Summary of the method: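 PAO1 grown statically for 24 h in LB ± compound in 24-well plates. Planktonic cells removed; attached cells stained with 0.05% crystal violet, rinsed, dissolved in 95% ethanol, read at OD570. DMSO negative, resveratrol positive control; SD from three independent experiments.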

Pseudomonas aeruginosa [12] = experiment: Anti-virulence effect in Pseudomonas aeruginosa PAO1 assessed as inhibition of rhamnolipid production at 25 ug/ml; format: functional; design: scale not given: the % may be the effect or the level left; settings: dose 25 µg/ml
Summary of the method: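 PAO1 culture supernatant from growth with compound (6.25–25 μg mL−1) at 37 °C and 180 rpm, or with DMSO or RSV (25 μg mL−1) as controls. Orcinol assay: 100 μL sample plus 0.19% orcinol in 53% H2SO4, heated 30 min at 80 °C, cooled, read at 421 nm. At least three experiments in triplicate.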

Pseudomonas aeruginosa [13] = experiment: Induction of biofilm eradication in Pseudomonas aeruginosa PAO1 at 25 ug/ml by crystal violet staining based assay; format: functional; settings: dose 25 µg/ml
Summary of the method: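 PAO1 biofilms grown overnight at 37 °C in LB in 24-well plates, washed with PBS, then fresh LB with compound added and grown overnight again. Washed, methanol-fixed, crystal violet stained, ethanol solubilised, read at OD570. DMSO negative, resveratrol positive control.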

Pseudomonas aeruginosa [14] = experiment: Anti-virulence effect in Pseudomonas aeruginosa PAO1 assessed as decrease in protease level at 25 ug/ml; format: functional; design: scale not given: the % may be the effect or the level left; settings: dose 25 µg/ml
Summary of the method: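 Overnight PAO1 culture diluted 1:100 into LB with compound (6.25–25 μg mL−1), grown at 37 °C and 180 rpm; DMSO and RSV (25 μg mL−1) as controls. Culture supernatant mixed with 2% azocasein in 1 M Tris–HCl pH 8.0 for 15 min at 37 °C. Reaction stopped with 10% TCA, centrifuged, NaOH added, read at OD440.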

Pseudomonas aeruginosa [15] = experiment: Anti-virulence effect in Pseudomonas aeruginosa PAO1 assessed as inhibition of EPS production at 25 ug/ml; format: functional; design: scale not given: the % may be the effect or the level left; settings: dose 25 µg/ml
Summary of the method: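 PAO1 grown with compound (6.25–25 μg mL−1) in 24-well plates for 24 h at 37 °C and 180 rpm; DMSO and RSV (25 μg mL−1) as controls. Biofilms washed with water, then treated with 0.9% NaCl, 5% phenol and 0.2% hydrazine sulfate. Held 1 h in the dark, read at OD490. Three independent experiments.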

Compound	MIC (Pseudomonas aeruginosa [1])	inhibition (Pseudomonas aeruginosa [2])	inhibition (Pseudomonas aeruginosa [3])	inhibition (Pseudomonas aeruginosa [4])	inhibition [5]	inhibition [6]	inhibition (INH) (Pseudomonas aeruginosa [7])	inhibition (INH) (Pseudomonas aeruginosa [8])	inhibition (INH) (Pseudomonas aeruginosa [9])	Activity (Pseudomonas aeruginosa [10])	inhibition at 25 µg/mL (Pseudomonas aeruginosa [11])	Activity (Pseudomonas aeruginosa [12])	inhibition (INH) (Pseudomonas aeruginosa [2])	Activity (Pseudomonas aeruginosa [13])	Activity (Pseudomonas aeruginosa [14])	Activity (Pseudomonas aeruginosa [15])
COc1ccc2[nH]cc(Cc3ccccc3C#N)c2c1	6 mg/L (≈ 22.9 µM)	Active; Showed Higher Activity Than Positive Control Rsv	Active	Dose-dependent-effect	Active; Showed Higher Activity	Active; Strong Inhibition Observed	30%	7%	44%	–	–	–	–	–	–	–
Oc1ccc(/C=C/c2cc(O)cc(O)c2)cc1 [RESVERATROL]	–	–	–	Dose-dependent-effect	–	–	–	–	–	26%	55%	12%	38%	47%	26%	22%
